pIC50: −log10 of the molar value. Calls of active or inactive are those of the source. The rule behind the calls is not given here.
Tests used:
[1] = test system: SH-SY5Y; assay: Inhibition of MPP+ induced superoxide radical production in human SH-SY5Y cells at 1 uM incubated for 24 hrs by microplate reader assay (reference value: 100%); assay type: functional
Outline: (§1)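 Neuron-like SH-SY5Y co-treated with 5 mM MPP+ and compound for 24 h; centrifuged at 500 × g, medium replaced with 10 μM dihydroethidium in PBS for 30 min, fluorescence 500/580 nm; MPP+ signal set to 100 %; triplicates on at least four independent days.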

[2] = test system: SH-SY5Y; assay: Neuroprotective activity against ATRA-differentiated and MPP+ induced cell death in human SH-SY5Y cells assessed as cell death at 1 uM by LDH release assay (reference value: 100%); assay type: functional
Outline: (§2)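 ATRA-differentiated SH-SY5Y co-treated with 5 mM MPP+ and compound; cell death by commercial LDH release kit; MPP+ value set to 100 %; triplicates on at least three independent days.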

[3] = test system: SH-SY5Y; assay: Neuroprotective activity against ATRA-differentiated and MPP+ induced cell death in human SH-SY5Y cells assessed as cell death at 1 uM incubated for 24 hrs by propidium iodide staining based fluorescence assay (reference value: 100%); assay type: functional
Outline: (§3)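 ATRA-differentiated SH-SY5Y co-treated with compound and 5 mM MPP+ for 24 h; cell death by propidium iodide fluorescence, MPP+-treated signal set to 100 %.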

[4] = molecular target: Acetylcholinesterase (Electrophorus electricus, UniProt O42275); assay: Inhibition of electric eel AChE using acetylthiocholine as substrate by Ellman's method
[5] = test system: SH-SY5Y; assay: Neuroprotective activity against ATRA-differentiated and 3-NPA induced cell death in human SH-SY5Y cells assessed as cell death at 0.1 uM incubated for 48 hrs by propidium iodide staining based fluorescence assay (reference value: 100%); assay type: functional
Outline: (§4)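 ATRA-differentiated SH-SY5Y co-treated with compound and 20 mM 3-nitropropionic acid for 48 h; cell death by propidium iodide fluorescence, 3-NPA-treated signal set to 100 %.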

[6] = test system: SH-SY5Y; assay: Inhibition of MPP+ induced mitochondrial depolarization in human SH-SY5Y cells at 1 uM incubated for 2 hrs by JC10 staining based confocal laser scanning microscopy; assay type: functional
Outline: (§5)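 ATRA-differentiated SH-SY5Y co-treated with 5 mM MPP+ and compound for 2 h; mitochondrial membrane potential by JC10 ratiometric red/green signal (plate) and confocal imaging of JC10-stained cells (50 000 cells/well slides); DMSO control set to 100 %; triplicates on three independent days.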

[7] = Selectivity index, ratio of IC50 for electric eel AChE to IC50 for equine serum BChE
Outline: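 Ratio of IC50 values from modified Ellman spectrophotometric assays with electric eel AChE and equine serum BChE. Each used enzyme at 0.2 U/mL final, acetylthiocholine or butyrylthiocholine at 40 μM, and DTNB at 100 μM. Inhibitors were dissolved in DMSO, diluted in water, and tested at five concentrations in triplicate. IC50 came from regression of v0/vi against inhibitor concentration.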

[8] = test system: SH-SY5Y; assay: Cytotoxicity against human SH-SY5Y cells assessed as cell death at 10 uM incubated for 72 hrs by propidium iodide staining based fluorescence assay; assay type: toxicity
Outline: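 SH-SY5Y differentiated to neuron-like phenotype with 10 μM all-trans retinoic acid for 48 h, 20 000 cells/well. Compounds from DMSO stocks (DMSO ≤0.5 %) added, then 72 h exposure. Control wells lysed with 1 % Triton X-100 for 1 min, then all wells stained with propidium iodide for fluorescence read-out. Dead-cell proportion expressed relative to Triton X-100-treated control.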

[9] = test system: SH-SY5Y; assay: Neuroprotective activity against ATRA-differentiated and 3-NPA induced cell death in human SH-SY5Y cells assessed as cell death at 1 uM incubated for 48 hrs by propidium iodide staining based fluorescence assay (reference value: 100%); assay type: functional; outline: as §4
[10] = test system: SH-SY5Y; assay: Neuroprotective activity against ATRA-differentiated and 3-NPA induced cell death in human SH-SY5Y cells assessed as cell death at 10 uM incubated for 48 hrs by propidium iodide staining based fluorescence assay (reference value: 100%); assay type: functional; outline: as §4
[11] = test system: SH-SY5Y; assay: Neuroprotective activity against MPP+ induced cell death in human SH-SY5Y cells assessed as cell death at 1 uM by YOPRO-1 staining based assay; assay type: functional
Outline: (§6)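 Neuron-like SH-SY5Y co-treated with compound and 5 mM MPP+ for 24 h; centrifuged at 500 × g, medium replaced by 1 μM YO-PRO1 in PBS for 15 min at room temperature; fluorescence 488/530 nm; MPP+ signal set to 100 %; triplicates on at least three independent days.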

[12] = test system: SH-SY5Y; assay: Neuroprotective activity against MPP+ induced cell death in human SH-SY5Y cells assessed as cell death at 1 uM incubated for 24 hrs by Cas-3, 7 staining based assay; assay type: functional
Outline: (§7)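 Caspase-3/7 activation with Ac-DEVD-AFC substrate after 24 h co-treatment of neuron-like SH-SY5Y with compound and 5 mM MPP+; MPP+ signal set to 100 %; triplicates on at least three independent days.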

[13] = test system: SH-SY5Y; assay: Inhibition of MPP+ induced mitochondrial superoxide radical production in human SH-SY5Y cells at 1 uM incubated for 24 hrs by MitoSOX staining based microplate reader assay (reference value: 100%); assay type: functional
Outline: (§8)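 Neuron-like SH-SY5Y (20 000 cells/well) co-treated with 5 mM MPP+ and compound for 24 h; plates centrifuged, medium replaced by 5 μM MitoSOX in HBSS, 30 min at 37 °C, fluorescence 500/580 nm; MPP+ signal set to 100 %; triplicates on at least four independent days.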

[14] = test system: SH-SY5Y; assay: Neuroprotective activity against ATRA-differentiated and MPP+ induced cell death in human SH-SY5Y cells assessed as cell death at 10 uM incubated for 24 hrs by propidium iodide staining based fluorescence assay (reference value: 100%); assay type: functional; outline: as §3
[15] = test system: SH-SY5Y; assay: Neuroprotective activity against ATRA-differentiated and MPP+ induced cell death in human SH-SY5Y cells assessed as cell death at 0.1 uM incubated for 24 hrs by propidium iodide staining based fluorescence assay (reference value: 100%); assay type: functional; outline: as §3
[16] = molecular target: Cholinesterase (Equus caballus, UniProt P81908); assay: Inhibition of equine serum BChE using butyrylthiocholine as substrate by Ellman's method
Outline: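 Equine serum BChE (0.2 U/mL final) with 40 μM butyrylthiocholine and 100 μM DTNB, modified Ellman spectrophotometry; compounds from DMSO diluted in water, five inhibitor concentrations; IC50 from regression of v0/vi versus inhibitor concentration; triplicate.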

[17] = test system: SH-SY5Y; assay: Neuroprotective activity against MPP+ induced cell death in human SH-SY5Y cells assessed as decrease in PARP1 cleavage at 1 to 10 uM incubated for 24 hrs by immunoblotting analysis; assay type: functional, cell-based; settings: dose 1-10 µM
[18] = test system: SH-SY5Y; assay: Neuroprotective activity against MPP+ induced cell death in human SH-SY5Y cells at 1 to 10 uM in presence of AM630; assay type: functional, cell-based; settings: dose 1-10 µM
Outline: (§9)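 Neuron-like SH-SY5Y co-treated for 24 h with 5 mM MPP+, compound and CB2 inverse agonist AM630 or antagonist SR144528 at 0.1, 1 or 10 μM; CB2 ligands also tested alone and with MPP+; cell death read-out; triplicates on three independent days.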

[19] = test system: SH-SY5Y; assay: Inhibition of MPP+ induced superoxide radical production in human SH-SY5Y cells at 10 uM incubated for 24 hrs by microplate reader assay (reference value: 100%); assay type: functional; outline: as §1
[20] = test system: SH-SY5Y; assay: Neuroprotective activity against MPP+ induced cell death in human SH-SY5Y cells at 1 to 10 uM in presence of SR144528; assay type: functional, cell-based; settings: dose 1-10 µM; outline: as §9
[21] = test system: SH-SY5Y; assay: Neuroprotective activity against MPP+ induced cell death in human SH-SY5Y cells assessed as cell death at 10 uM by YOPRO-1 staining based assay; assay type: functional; outline: as §6
[22] = test system: SH-SY5Y; assay: Neuroprotective activity against ATRA-differentiated and MPP+ induced cell death in human SH-SY5Y cells assessed as cell death at 10 uM by LDH release assay (reference value: 100%); assay type: functional; outline: as §2
[23] = test system: SH-SY5Y; assay: Inhibition of MPP+ induced Akt phosphorylation at Ser473 residues in human SH-SY5Y cells at 1 to 10 uM incubated for 24 hrs by Western blotting analysis; assay type: cell-based; settings: dose 1-10 µM
Outline: (§10)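 ATRA-differentiated neuron-like SH-SY5Y co-treated with 5 mM MPP+ and compound for 24 h, lysed in RIPA buffer, SDS-PAGE, transfer to nitrocellulose, immunoblot for p-Akt (Ser473) and ERK1/2; HSP90 and β-actin loading controls; ECL chemiluminescence imaged by CCD camera.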

[24] = test system: SH-SY5Y; assay: Inhibition of MPP+ induced superoxide radical production in ATRA-differentiated human SH-SY5Y cells at 10 uM incubated for 24 hrs by MitoSOX staining based confocal laser scanning microscopy; assay type: functional, cell-based
Outline: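 50 000 cells seeded on chamber slides, ATRA-differentiated, co-treated with 5 mM MPP+ and compound for 24 h, then stained with MitoSOX and imaged by confocal laser-scanning microscopy (63× objective).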

[25] = molecular target: Cannabinoid receptor 2 (Homo sapiens) (UniProt P34972); assay: Activation of CB2 (unknown origin) expressed in CHO cells at 1 to 10 uM; assay type: cell-based; settings: dose 1-10 µM
Outline: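 cAMP quantified in CB2-transfected CHO cells after treatment; compound tested at 1 and 10 μM to detect direct receptor activation (commercial LeadHunter service).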

[26] = molecular target: T1, Mitogen-activated protein kinase; ERK1/ERK2 (Homo sapiens) (UniProt P27361+P28482); assay: Inhibition of MPP+ induced ERK1/2 phosphorylation in human SH-SY5Y cells at 1 to 10 uM incubated for 24 hrs by Western blotting analysis; assay type: cell-based; settings: dose 1-10 µM; outline: as §10
[27] = test system: SH-SY5Y; assay: Inhibition of MPP+ induced mitochondrial superoxide radical production in human SH-SY5Y cells at 10 uM incubated for 24 hrs by MitoSOX staining based microplate reader assay (reference value: 100%); assay type: functional; outline: as §8
[28] = test system: SH-SY5Y; assay: Inhibition of MPP+ induced mitochondrial depolarization in human SH-SY5Y cells at 10 uM incubated for 2 hrs by JC10 staining based confocal laser scanning microscopy; assay type: functional; outline: as §5
[29] = test system: SH-SY5Y; assay: Neuroprotective activity against MPP+ induced cell death in human SH-SY5Y cells assessed as cell death at 10 uM incubated for 24 hrs by Cas-3, 7 staining based assay; assay type: functional; outline: as §7
[30] = test system: SH-SY5Y; assay: Inhibition of MPP+ induced mitochondrial depolarization in human SH-SY5Y cells at 0.1 to 1 uM incubated for 2 hrs by JC10 staining based confocal laser scanning microscopy; assay type: functional, cell-based; settings: dose 0.1-1 µM; outline: as §5
[31] = molecular target: T1, Mitogen-activated protein kinase; ERK1/ERK2 (Homo sapiens); assay: Inhibition of MPP+ induced ERK1/2 phosphorylation in human SH-SY5Y cells at 10 uM incubated for 24 hrs by Western blotting analysis; assay type: cell-based; outline: as §10

Acetylcholinesterase, sequence (O42275 whole entry): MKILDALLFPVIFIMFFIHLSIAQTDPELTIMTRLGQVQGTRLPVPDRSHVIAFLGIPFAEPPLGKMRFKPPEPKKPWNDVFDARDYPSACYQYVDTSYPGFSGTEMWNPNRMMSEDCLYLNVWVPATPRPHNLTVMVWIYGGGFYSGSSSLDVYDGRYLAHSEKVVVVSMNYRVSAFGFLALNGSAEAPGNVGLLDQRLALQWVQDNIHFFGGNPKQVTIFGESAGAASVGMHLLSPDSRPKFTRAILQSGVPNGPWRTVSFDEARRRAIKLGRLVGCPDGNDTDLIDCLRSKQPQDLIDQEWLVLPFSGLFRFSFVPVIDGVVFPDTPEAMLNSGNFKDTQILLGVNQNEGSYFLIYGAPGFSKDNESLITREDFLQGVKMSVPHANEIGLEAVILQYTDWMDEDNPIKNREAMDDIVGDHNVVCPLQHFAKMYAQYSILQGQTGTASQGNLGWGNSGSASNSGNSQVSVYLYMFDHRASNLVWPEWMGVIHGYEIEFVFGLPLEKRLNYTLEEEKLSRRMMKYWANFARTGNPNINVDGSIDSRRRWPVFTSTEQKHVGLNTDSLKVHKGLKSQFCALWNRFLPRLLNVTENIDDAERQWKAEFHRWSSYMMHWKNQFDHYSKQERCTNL
Cholinesterase, sequence (P81908 whole entry): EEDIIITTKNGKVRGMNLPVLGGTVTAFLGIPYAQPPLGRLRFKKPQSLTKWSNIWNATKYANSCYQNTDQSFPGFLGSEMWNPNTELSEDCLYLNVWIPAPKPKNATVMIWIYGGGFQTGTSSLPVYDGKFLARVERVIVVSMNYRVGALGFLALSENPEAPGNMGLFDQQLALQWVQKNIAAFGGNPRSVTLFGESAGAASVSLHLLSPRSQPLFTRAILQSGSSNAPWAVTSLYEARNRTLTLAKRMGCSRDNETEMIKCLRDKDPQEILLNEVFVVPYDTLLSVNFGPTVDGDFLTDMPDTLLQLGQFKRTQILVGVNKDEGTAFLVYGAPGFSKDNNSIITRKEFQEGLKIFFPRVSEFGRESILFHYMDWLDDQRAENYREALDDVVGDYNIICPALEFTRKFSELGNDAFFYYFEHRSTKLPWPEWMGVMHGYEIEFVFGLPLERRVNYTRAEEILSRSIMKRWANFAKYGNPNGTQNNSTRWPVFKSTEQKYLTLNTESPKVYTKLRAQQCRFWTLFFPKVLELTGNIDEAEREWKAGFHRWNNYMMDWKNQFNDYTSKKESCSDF
T1 sequence (P27361 whole entry, looked up): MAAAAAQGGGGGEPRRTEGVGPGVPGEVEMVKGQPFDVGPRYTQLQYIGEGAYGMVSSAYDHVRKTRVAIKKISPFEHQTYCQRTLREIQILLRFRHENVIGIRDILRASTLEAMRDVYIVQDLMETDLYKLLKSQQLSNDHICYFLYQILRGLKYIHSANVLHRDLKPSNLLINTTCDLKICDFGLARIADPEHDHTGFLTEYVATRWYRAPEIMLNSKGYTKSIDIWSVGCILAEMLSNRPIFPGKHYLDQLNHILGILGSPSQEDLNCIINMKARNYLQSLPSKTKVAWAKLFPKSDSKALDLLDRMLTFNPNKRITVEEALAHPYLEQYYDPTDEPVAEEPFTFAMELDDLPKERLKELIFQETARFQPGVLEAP
T1 sequence (P28482 whole entry, looked up): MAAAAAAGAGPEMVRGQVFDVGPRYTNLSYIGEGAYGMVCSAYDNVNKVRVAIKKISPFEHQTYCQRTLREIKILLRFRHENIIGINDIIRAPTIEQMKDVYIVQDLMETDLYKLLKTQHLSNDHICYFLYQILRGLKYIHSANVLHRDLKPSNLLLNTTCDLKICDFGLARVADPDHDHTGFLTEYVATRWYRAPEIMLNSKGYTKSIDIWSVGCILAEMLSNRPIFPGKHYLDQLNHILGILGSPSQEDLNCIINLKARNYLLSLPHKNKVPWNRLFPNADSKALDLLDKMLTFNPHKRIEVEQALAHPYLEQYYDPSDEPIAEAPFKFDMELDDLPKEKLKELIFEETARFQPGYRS
Cannabinoid receptor 2 (Homo sapiens), sequence (P34972 whole entry): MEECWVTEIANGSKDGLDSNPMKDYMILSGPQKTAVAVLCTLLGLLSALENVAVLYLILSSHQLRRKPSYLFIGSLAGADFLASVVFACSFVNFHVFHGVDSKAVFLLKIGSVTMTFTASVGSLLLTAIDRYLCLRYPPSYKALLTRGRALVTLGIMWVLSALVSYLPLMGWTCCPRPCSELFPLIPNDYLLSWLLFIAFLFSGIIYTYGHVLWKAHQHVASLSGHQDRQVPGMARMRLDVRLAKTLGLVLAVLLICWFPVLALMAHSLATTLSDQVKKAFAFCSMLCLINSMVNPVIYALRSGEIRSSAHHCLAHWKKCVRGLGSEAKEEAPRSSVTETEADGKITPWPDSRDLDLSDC

Structure (SMILES)	Activity [2]	Activity [3] [%]	pIC50 [4]	Activity [5] [%]	Ratio IC50 [7]	Activity [8] [%]	Activity [9] [%]	Activity [10] [%]	Activity [11] [%]	Activity [12] [%]	Activity [14] [%]	Activity [15] [%]	pIC50 [16]	Activity [17]	inhibition at 10 µM [19] [%]	Activity [21] [%]	Activity [22] [%]	inhibition [23]	inhibition at 10 µM [27] [%]	also measured
c1ccc2c(c1)NC1(CCCCC1)c1c-2nc2ccccn12	65.1%	37.3	4.47	78.5	1.72	12.2	64	65.8	58.7	59.1	52.7	57	4.70	–	–	–	–	–	–	inhibition at 1 µM [1]: 59.9%; inhibition at 1 µM [6]: 70.6%; inhibition at 1 µM [13]: 61.7%
CC1(C)Nc2ccccc2-c2nc3ccccn3c21	Active	39.7	4.32	98.7	1.68	14.6	83.1	57.8	58.8	64.2	26.2	96.7	4.54	Active	44.4	37.9	50.2	Active	41.3	Activity [18]: inactive; Activity [20]: inactive; inhibition [24]: Active; Activity [25]: inactive; inhibition [26]: Active; inhibition at 10 µM [28]: 66.8%; Activity [29]: 48.8%
O=c1c2ccccc2[se]n1-c1ccccc1 [EBSELEN]	–	80	4.90	118.7	1.05	18.3	112	132.9	–	–	27.5	99.5	4.92	Active	57.1	53.4	59.2	inactive	63.3	inhibition [30]: inactive; inhibition [31]: inactive
